ChEMBL document CHEMBL1137180, “Synthesis and structure-activity relationship of a novel sulfone series of TNF-alpha converting enzyme inhibitors” (Bioorg Med Chem Lett, 2004)

Legend:
Caco-2 = assay: Permeability action in Caco-2 cells; type: functional, Homo sapiens
Interstitial collagenase = target: T1, Interstitial collagenase (Homo sapiens, UniProt P03956); assay: Inhibition of Matrix metalloprotease-1 (MMP-1)
T1 sequence (P03956 whole entry): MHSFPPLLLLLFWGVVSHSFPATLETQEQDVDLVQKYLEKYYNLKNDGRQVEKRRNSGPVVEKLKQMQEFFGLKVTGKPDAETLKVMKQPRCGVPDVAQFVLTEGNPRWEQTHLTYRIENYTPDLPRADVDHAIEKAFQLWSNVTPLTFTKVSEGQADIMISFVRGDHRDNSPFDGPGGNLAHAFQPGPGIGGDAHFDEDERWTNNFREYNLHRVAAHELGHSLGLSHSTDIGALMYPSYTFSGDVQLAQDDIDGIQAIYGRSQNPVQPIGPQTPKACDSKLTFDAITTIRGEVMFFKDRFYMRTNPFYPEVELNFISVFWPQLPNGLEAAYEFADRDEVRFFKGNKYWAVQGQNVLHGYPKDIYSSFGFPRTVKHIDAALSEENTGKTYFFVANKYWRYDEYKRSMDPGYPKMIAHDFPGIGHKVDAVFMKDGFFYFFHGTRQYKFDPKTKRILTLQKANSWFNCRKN
How it was run: (§1)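 Inhibition is reported as Ki (nM) against each isolated MMP. Each value comes from a single determination, with no replicates.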

[1] = target: 72 kDa type IV collagenase (Homo sapiens, UniProt P08253); assay: inhibition of Matrix metalloprotease-2 (MMP-2); how it was run: as §1
72 kDa type IV collagenase, sequence (P08253 whole entry): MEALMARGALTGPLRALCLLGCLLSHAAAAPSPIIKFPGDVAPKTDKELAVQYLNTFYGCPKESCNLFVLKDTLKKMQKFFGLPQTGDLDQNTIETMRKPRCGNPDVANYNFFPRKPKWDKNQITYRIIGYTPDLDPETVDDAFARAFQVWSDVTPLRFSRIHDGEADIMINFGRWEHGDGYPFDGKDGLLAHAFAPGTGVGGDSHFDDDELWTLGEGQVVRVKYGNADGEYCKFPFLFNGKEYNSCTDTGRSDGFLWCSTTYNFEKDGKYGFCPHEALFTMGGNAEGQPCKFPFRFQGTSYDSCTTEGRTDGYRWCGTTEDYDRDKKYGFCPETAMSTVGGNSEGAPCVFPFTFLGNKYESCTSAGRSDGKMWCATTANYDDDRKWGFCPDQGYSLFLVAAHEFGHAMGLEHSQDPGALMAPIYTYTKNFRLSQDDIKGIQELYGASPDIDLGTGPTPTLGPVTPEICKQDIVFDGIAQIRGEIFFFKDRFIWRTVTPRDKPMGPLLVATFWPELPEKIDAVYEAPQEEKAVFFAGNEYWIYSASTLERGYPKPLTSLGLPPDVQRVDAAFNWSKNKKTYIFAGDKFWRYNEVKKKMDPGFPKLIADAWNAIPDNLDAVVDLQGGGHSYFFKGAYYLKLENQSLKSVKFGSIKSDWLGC

[2] = target: Matrix metalloproteinase-9 (Homo sapiens, UniProt P14780); assay: Inhibition of Matrix metalloprotease-9 (MMP-9); how it was run: as §1
Matrix metalloproteinase-9, sequence (P14780 whole entry, the tested form may be a part): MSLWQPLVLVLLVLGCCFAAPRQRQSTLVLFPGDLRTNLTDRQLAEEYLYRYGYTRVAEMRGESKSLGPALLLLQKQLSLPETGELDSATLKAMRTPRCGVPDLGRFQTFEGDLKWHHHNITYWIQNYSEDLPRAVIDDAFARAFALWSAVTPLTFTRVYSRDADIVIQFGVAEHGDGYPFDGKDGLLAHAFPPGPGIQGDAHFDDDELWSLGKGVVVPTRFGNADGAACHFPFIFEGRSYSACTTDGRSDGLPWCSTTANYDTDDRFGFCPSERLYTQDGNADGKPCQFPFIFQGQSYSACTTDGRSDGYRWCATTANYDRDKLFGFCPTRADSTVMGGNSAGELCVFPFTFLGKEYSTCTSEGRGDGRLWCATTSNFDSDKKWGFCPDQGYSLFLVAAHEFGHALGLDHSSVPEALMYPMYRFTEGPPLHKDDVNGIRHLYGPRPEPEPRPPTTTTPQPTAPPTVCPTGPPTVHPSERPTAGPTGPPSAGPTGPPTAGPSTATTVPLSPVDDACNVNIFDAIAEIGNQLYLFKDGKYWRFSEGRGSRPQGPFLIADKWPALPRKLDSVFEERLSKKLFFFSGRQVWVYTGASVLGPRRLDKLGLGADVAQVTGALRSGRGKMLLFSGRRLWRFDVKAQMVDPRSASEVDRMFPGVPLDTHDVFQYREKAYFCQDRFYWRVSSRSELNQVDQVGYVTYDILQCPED

[3] = target: Disintegrin and metalloproteinase domain-containing protein 17 (Homo sapiens, UniProt P78536); assay: Effect on TNF-Alpha release in LPS-stimulated human whole blood assay; type: functional, tissue-based
Disintegrin and metalloproteinase domain-containing protein 17 (Homo sapiens, UniProt P78536), sequence (P78536 whole entry, the tested form may be a part): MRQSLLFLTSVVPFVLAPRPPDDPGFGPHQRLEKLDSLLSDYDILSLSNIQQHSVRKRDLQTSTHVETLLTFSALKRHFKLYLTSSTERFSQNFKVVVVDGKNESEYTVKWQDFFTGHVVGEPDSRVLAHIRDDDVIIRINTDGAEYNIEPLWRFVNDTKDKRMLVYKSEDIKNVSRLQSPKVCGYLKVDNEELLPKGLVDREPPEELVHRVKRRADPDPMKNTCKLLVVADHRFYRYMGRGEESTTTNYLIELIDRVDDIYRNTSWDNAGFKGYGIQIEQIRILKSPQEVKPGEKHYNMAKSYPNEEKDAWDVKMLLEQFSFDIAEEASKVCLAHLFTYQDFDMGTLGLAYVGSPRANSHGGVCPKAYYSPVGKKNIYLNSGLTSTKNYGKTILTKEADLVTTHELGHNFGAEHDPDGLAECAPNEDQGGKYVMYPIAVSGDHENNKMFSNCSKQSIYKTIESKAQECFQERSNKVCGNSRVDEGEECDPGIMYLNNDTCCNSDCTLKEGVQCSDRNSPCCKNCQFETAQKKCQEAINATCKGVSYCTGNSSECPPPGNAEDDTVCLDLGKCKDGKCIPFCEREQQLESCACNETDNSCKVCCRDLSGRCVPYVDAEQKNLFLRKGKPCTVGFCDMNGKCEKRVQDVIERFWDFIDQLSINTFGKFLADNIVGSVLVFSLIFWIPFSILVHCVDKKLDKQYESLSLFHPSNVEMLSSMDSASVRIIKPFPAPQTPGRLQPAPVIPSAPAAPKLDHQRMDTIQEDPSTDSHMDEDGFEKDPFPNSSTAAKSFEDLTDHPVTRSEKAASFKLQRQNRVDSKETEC

[4] = target: Disintegrin and metalloproteinase domain-containing protein 17 (Sus scrofa, UniProt O77636); assay: Inhibition of porcine Tumor necrosis factor- alpha converting enzyme (TACE, ADAM17)
Disintegrin and metalloproteinase domain-containing protein 17 (Sus scrofa, UniProt O77636), sequence (O77636 whole entry, the tested form may be a part): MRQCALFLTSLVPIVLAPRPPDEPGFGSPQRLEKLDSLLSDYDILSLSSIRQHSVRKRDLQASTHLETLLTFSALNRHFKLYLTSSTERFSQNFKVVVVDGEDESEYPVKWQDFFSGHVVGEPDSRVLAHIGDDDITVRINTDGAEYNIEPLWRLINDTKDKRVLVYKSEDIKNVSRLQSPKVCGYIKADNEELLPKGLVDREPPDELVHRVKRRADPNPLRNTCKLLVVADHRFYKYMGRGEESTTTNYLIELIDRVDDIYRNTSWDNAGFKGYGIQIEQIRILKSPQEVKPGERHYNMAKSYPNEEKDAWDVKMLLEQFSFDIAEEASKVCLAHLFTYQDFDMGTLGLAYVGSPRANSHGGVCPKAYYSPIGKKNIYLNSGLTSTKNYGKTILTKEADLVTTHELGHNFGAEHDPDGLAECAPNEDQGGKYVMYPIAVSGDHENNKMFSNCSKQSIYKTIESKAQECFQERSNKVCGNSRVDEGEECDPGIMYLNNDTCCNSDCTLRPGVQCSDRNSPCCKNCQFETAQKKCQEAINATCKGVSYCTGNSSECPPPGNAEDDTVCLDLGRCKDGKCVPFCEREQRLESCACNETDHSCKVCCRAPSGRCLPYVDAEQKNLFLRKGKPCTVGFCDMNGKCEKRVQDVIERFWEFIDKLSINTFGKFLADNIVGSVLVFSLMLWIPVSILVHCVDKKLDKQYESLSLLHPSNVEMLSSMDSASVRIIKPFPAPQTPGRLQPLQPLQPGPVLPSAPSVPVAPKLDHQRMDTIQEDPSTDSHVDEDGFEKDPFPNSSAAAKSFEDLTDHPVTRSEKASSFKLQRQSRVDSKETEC

Collagenase 3 = Collagenase 3 (Homo sapiens, UniProt P45452); assay: Inhibition of Matrix metalloprotease-13 (MMP-13); how it was run: as §1
Mus musculus = assay: Compound was tested for anti TNF-alpha activity using LPS mouse model at 5 mg/kg p.o.; type: functional; conditions: route oral

Ki (Interstitial collagenase)	Ki [1]	Ki [2]	IC50 [3]	Ki (Collagenase 3)	Structure (SMILES)	Caco-2 Papp (Caco-2)	IC50 [4]	inhibition in vivo at 5 mg/kg (Mus musculus)
> 4.9 µM	> 3.3 µM	> 2100 nM	> 3000 nM	3.27 µM	Cc1cc(COc2ccc(S(=O)(=O)CC3(CC(=O)NO)CCCN3C)cc2)c2ccccc2n1 (stereo not given)	1.6e-06 cm/s	2.9 nM	
> 4.9 µM	> 3.3 µM	> 2100 nM	240 nM	0.754 µM	Cc1cc(COc2ccc(S(=O)(=O)CC3NCCCC3C(=O)NO)cc2)c2ccccc2n1 (stereo not given)	1e-07 cm/s	< 1 nM	
> 4.9 µM	> 3.3 µM	> 2100 nM	> 3000 nM	> 5 µM	Cc1cc(COc2ccc(S(=O)(=O)CC3(CC(=O)NO)CCCCN3C)cc2)c2ccccc2n1 (stereo not given)	5.1e-06 cm/s	5.1 nM	
> 4.9 µM	> 3.3 µM	> 2100 nM	190 nM	> 5 µM	Cc1cc(COc2ccc(S(=O)(=O)CC3CN(C)CCC3C(=O)NO)cc2)c2ccccc2n1 (stereo not given)	1e-07 cm/s	< 1.9 nM	
> 4.9 µM	> 3.3 µM	> 2100 nM	506 nM	> 5 µM	Cc1cc(COc2ccc(S(=O)(=O)CC3(CC(=O)NO)CCCN(C(C)C)C3)cc2)c2ccccc2n1 (stereo not given)	2e-07 cm/s	2.7 nM	
> 4.9 µM	1.33 µM	2100 nM	77 nM	0.653 µM	Cc1cc(COc2ccc(S(=O)(=O)CC3(CC(=O)NO)CCN(C(C)C)C3)cc2)c2ccccc2n1 (stereo not given)	2e-07 cm/s	1.6 nM	37%
> 4.9 µM	> 3.3 µM	> 5000 nM			CCC(C)N1CCCCC1(CC(=O)NO)CS(=O)(=O)c1ccc(OCc2cc(C)nc3ccccc23)cc1 (stereo not given)		< 48 nM	
> 4.9 µM	1.33 µM	> 2100 nM		> 5 µM	Cc1cc(COc2ccc(S(=O)(=O)CC3(CC(=O)NO)CCCN3CC(C)C)cc2)c2ccccc2n1 (stereo not given)	7e-07 cm/s	20 nM	
> 4.9 µM	> 3.3 µM	> 2100 nM	123 nM	> 5 µM	Cc1cc(COc2ccc(S(=O)(=O)CC3(CC(=O)NO)CCCNC3)cc2)c2ccccc2n1 (stereo not given)	1e-07 cm/s	2.8 nM	31%
> 4.9 µM	> 3.3 µM	> 2100 nM		> 5 µM	Cc1cc(COc2ccc(S(=O)(=O)CC3(CC(=O)NO)CCNCC3)cc2)c2ccccc2n1	1e-07 cm/s	14 nM	57%
> 4.9 µM	> 3.3 µM	> 2100 nM	632 nM	0.753 µM	Cc1cc(COc2ccc(S(=O)(=O)CC3(CC(=O)NO)CCCCN3)cc2)c2ccccc2n1 (stereo not given)	1.7e-06 cm/s	< 1 nM	50%
> 4.9 µM	> 3.3 µM	> 2100 nM	258 nM	> 5 µM	Cc1cc(COc2ccc(S(=O)(=O)CC3(CC(=O)NO)CCOCC3)cc2)c2ccccc2n1		< 1 nM	
> 4.9 µM	> 3.3 µM	> 2100 nM	> 1000 nM	> 5 µM	Cc1cc(COc2ccc(S(=O)(=O)CC3CCN(C(C)C)CC3C(=O)NO)cc2)c2ccccc2n1 (stereo not given)	6.5e-07 cm/s	< 11 nM	
> 4.9 µM	> 3.3 µM	> 2100 nM	102 nM	2.61 µM	Cc1cc(COc2ccc(S(=O)(=O)CC3(CC(=O)NO)CCN(C)CC3)cc2)c2ccccc2n1	2e-07 cm/s	< 2 nM	
> 4.9 µM	2.17 µM	> 2100 nM	161 nM	0.603 µM	Cc1cc(COc2ccc(S(=O)(=O)CC3(CC(=O)NO)CCN(CC(C)C)C3)cc2)c2ccccc2n1 (stereo not given)	8e-07 cm/s	2.6 nM	22%
> 4.9 µM	> 3.3 µM	> 2100 nM	510 nM	> 5 µM	Cc1cc(COc2ccc(S(=O)(=O)CC3CCN(C)CC3C(=O)NO)cc2)c2ccccc2n1 (stereo not given)	2e-07 cm/s	6.5 nM	
> 4.9 µM	> 3.3 µM	> 2100 nM	> 3000 nM	> 5 µM	Cc1cc(COc2ccc(S(=O)(=O)CC3C(C(=O)NO)CCCN3C)cc2)c2ccccc2n1 (stereo not given)		< 1.1 nM	
> 4.9 µM	> 3.3 µM	> 2100 nM		> 5 µM	CC(=O)N1CCCC1(CC(=O)NO)CS(=O)(=O)c1ccc(OCc2cc(C)nc3ccccc23)cc1 (stereo not given)	6e-07 cm/s	660 nM	
> 4.9 µM	> 3.3 µM	> 2100 nM	418 nM	1.76 µM	CCCCCN1CCC(CC(=O)NO)(CS(=O)(=O)c2ccc(OCc3cc(C)nc4ccccc34)cc2)C1 (stereo not given)		3.4 nM	22%
> 4.9 µM	> 3.3 µM	> 2100 nM	403 nM	> 5 µM	Cc1cc(COc2ccc(S(=O)(=O)CC3(CC(=O)NO)CCCN3)cc2)c2ccccc2n1 (stereo not given)	4e-07 cm/s	1 nM	19%
> 4.9 µM	1.4 µM	> 2100 nM	867 nM	1.21 µM	Cc1cc(COc2ccc(S(=O)(=O)CC3(CC(=O)NO)CCCCC3)cc2)c2ccccc2n1	2.2e-05 cm/s	< 1 nM	59%
> 4.9 µM	> 3.3 µM	> 2100 nM	109 nM	> 5 µM	Cc1cc(COc2ccc(S(=O)(=O)CC3(CC(=O)NO)CCN(C)C3)cc2)c2ccccc2n1 (stereo not given)	3e-07 cm/s	3.2 nM	28%

Structure (SMILES)	Ki (Interstitial collagenase)	Ki [1]	Ki [2]	IC50 [3]	Ki (Collagenase 3)	Caco-2 Papp (Caco-2)	IC50 [4]	inhibition in vivo at 5 mg/kg (Mus musculus)
Cc1cc(COc2ccc(S(=O)(=O)CC3CCNCC3C(=O)NO)cc2)c2ccccc2n1 (stereo not given)	> 4.9 µM	> 3.3 µM	> 2100 nM	250 nM	> 5 µM	1e-07 cm/s	< 1.5 nM	
Cc1cc(COc2ccc(S(=O)(=O)CC3(CC(=O)NO)CCCO3)cc2)c2ccccc2n1 (stereo not given)	> 4.9 µM	> 3.3 µM	> 2100 nM	913 nM	> 5 µM	5e-06 cm/s	1 nM	57%
Cc1cc(COc2ccc(S(=O)(=O)CC3(CC(=O)NO)CCCC3)cc2)c2ccccc2n1	> 4.9 µM	1.57 µM	1510 nM	420 nM	0.804 µM	1.8e-05 cm/s	< 0.8 nM	
Cc1cc(COc2ccc(S(=O)(=O)CC3(CC(=O)NO)CCNC3)cc2)c2ccccc2n1 (stereo not given)	> 4.9 µM	> 3.3 µM	> 2100 nM	76 nM	3.27 µM	1e-07 cm/s	1.5 nM	34%
Cc1cc(COc2ccc(S(=O)(=O)CC3(CC(=O)NO)COC3)cc2)c2ccccc2n1	> 4.9 µM	> 3.3 µM	> 2100 nM	595 nM	> 5 µM		1 nM	
